# Compounds with a hit are over-represented: about 2.9% of the library has one in this group of screens.
# CHO-K1 Ca ag = nonselective activator or artifact in parental CHO-K1 cells | Fluo-8 calcium fluorescence; scaled to maximal ATP response, vehicle zero | activation, % at 3 µM | 360,000 tested, 0.48% active | AID 602248; in the data active = activation above about 15%;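 note: untransfected CHO-K1 host cells lacking M1 receptor as counterscreen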
# CHO parental Ca = signal in parental CHO cells, OX1R antagonist counter-screen; AID 463079; 330,000 tested, 0.63% active; inhibition, % at 5.6 µM; parental CHO-K1, ATP-induced calcium, Fluo-8 fluorescence;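 active = inhibition above that plate's mean sample inhibition plus 3 SD, cut at about 26% in these data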;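 note: 0% = ATP-challenged DMSO wells and 100% = DMSO wells without ATP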
#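 Material: parental CHO cells / Compound: single nominal dose of 5.6 µM per compound / Signal: Fluo-8 fluorescence / Replicates: singlicate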
# CHO-K1 Ca antag = nonselective inhibitor or artifact in parental CHO-K1 cells. AID 602250. 360,000 tested, 0.6% active. inhibition, % at 3 µM. ATP-induced calcium, Fluo-8 fluorescence;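 active = inhibition above a per-plate cutoff, the plate's mean sample inhibition plus 3 SD, cut at about 24% in these data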;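 note: 0% = DMSO plus EC80 ATP and 100% = DMSO alone without ATP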
# OX1R antag-1 = blocks the human orexin 1 receptor; inhibition, % at 6.6 µM; O43613; OX1R-expressing cells, FRET antagonist read-out; AID 485270; 330,000 tested, 1.8% active; in the data active = inhibition mostly above about 38%, no sharp cut-off; inactive = mostly below about 40%;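 note: 0% = agonist challenge alone and 100% = reference antagonist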
# Target sequence (O43613 whole entry, looked up): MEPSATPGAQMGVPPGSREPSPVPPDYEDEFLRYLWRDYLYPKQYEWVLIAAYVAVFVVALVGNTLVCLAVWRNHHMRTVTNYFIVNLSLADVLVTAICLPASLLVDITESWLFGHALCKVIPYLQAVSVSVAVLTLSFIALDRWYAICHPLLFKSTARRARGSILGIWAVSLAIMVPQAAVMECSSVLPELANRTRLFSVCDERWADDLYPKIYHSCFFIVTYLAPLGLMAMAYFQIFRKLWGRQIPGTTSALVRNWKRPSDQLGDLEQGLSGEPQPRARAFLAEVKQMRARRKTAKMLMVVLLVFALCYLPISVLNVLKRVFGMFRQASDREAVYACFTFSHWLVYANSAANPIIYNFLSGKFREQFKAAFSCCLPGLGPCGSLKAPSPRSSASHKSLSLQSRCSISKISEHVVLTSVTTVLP
# OX1R antag-2 = antagonists of human orexin 1 receptor; CHO/OX1R cells, Fluo-8 calcium fluorescence, orexin A; O43613; inhibition, % at 5 µM; 330,000 tested, 0.43% active; AID 434989;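 active = inhibition above its plate's threshold, mean inhibition of all tested compounds on the plate plus 3 SD, cut at about 37% in these data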;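 note: 0% = orexin A challenge wells and 100% = SB-334867-A antagonist wells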
# M1 PAM parental = M1 PAM counterscreen hit in parental CHO-K1 cells; activation, % at 3 µM; 360,000 tested, 0.02% active; ATP EC20, Fluo-8 calcium fluorescence; 0% at ATP EC20, 100% at ATP max;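 active = activation above the run cutoff, the mean activation of all test compounds plus 3 SD, cut at about 40% in these data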;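 note: peak over basal fluorescence ratio in a 140 s read after ATP addition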
# Numbers without * were called inactive; · = not tested or not shown.
SMILES,CHO-K1 Ca ag,CHO parental Ca,CHO-K1 Ca antag,OX1R antag-1,OX1R antag-2,M1 PAM parental
CCc1ccc(CNC(=O)c2cc3c(C)nc4ccccc4c3o2)cc1,9,46*,8,79*,-7,19
COc1ccc(OC)c(CCNC(=O)c2ccc3c(c2)N(Cc2ccccc2)CCS3)c1,0,-32,-15,23,-25,5
CN(Cc1ccccc1)S(=O)(=O)c1ccc(NS(=O)(=O)Cc2ccccc2)cc1,2,40*,22,44*,42*,-9
COc1ccccc1-c1ccc(SCC(=O)NC2CCCC2)nn1,1,-8,-1,14,-19,6
CC(C)c1nc2c(s1)CCc1onc(-c3cccc([N+](=O)[O-])c3)c1-2,0,-16,-6,11,-50,-13
COc1ccc(CSC(=S)NNc2ccccc2)cc1,1,·,10,·,·,3
COC(=O)CCC(=O)OC1(C)C(=O)C=C2C=C(C3CC3)N(Cc3ccccc3)C=C2C1=O (stereo not drawn),0,-3,-3,76*,-22,0
Cc1cc(NC(=O)CN2C(=O)NC(C)(c3ccc(OC(F)F)cc3)C2=O)no1 (stereo not drawn),9,-7,-14,-3,0,27
O=c1c2cc(F)ccc2sn1-c1ccc(F)cc1,4,30,6,32*,14,-4
O=C(O)CC(c1ccc(Cl)cc1)N1Cc2ccccc2C1=O (stereo not drawn),0,-3,1,2,-18,-5
Clc1ccc2c(NCc3ccccc3)ccnc2c1,17*,-6,5,18,-8,-1
CCS(=O)(=O)Nc1ccc(C2=NN(C(=O)c3ccco3)C(c3cccc(F)c3)C2)cc1 (stereo not drawn),1,-19,0,-2,-31,15
COc1ccc(C(=O)NC(=S)NNC(=O)c2ccc(C)cc2)cc1,82*,49*,14,5,59*,-25
Cc1cc(C(=O)NCCc2ccc(Cl)cc2)c2ccccc2n1,2,-15,-6,50*,16,-16
O=C(NC1CCCCC1)c1ccc2c(c1)S(=O)(=O)c1ccccc1C2=O,0,-26,-6,59,-26,-4
O=C(NC1(C(=O)NC2CCCCC2)CCCCC1)c1ccccn1,0,-10,17,13,-17,-6
CCCCn1c(N)c(N(CCOC)C(=O)c2cccc(S(=O)(=O)N(CC)c3ccccc3)c2)c(=O)[nH]c1=O,0,-7,-7,18,-19,7
O=C(CC1SC(N2CCCC2)=NC1=O)Nc1ccc(C(=O)Nc2ncccc2O)cc1 (stereo not drawn),0,-13,-4,5,-10,4
O=C(O)c1cccc(NC(=O)c2ccc3c(c2)C(=O)N(CC2CCCO2)C3=O)c1 (stereo not drawn),1,4,-11,56*,-2,18
COc1ccccc1C1OC2=C(Nc3ccc([N+](=O)[O-])cc3N2)C1=O (stereo not drawn),1,-10,5,43*,-15,-15
CS(=O)(=O)Nc1ccc(C2=NN(C(=O)c3ccco3)C(c3cccc(F)c3)C2)cc1 (stereo not drawn),16*,-26,6,13,-27,23
C=CCN(c1ccccc1)S(=O)(=O)c1cccc(C(=O)NCC(c2ccccc2OC)N2CCCC2)c1 (stereo not drawn),-1,-26,-14,29,-38,-10
COc1ccc(-n2nc3ccccc3n2)cc1,0,-14,22,0,-9,-9
CC1CCN(c2ccc3c(c2)S(=O)(=O)c2cccc(C(=O)NC[C@@H]4CCCO4)c2C3=O)CC1,12,-15,10,41,-5,-7
CC(=O)OC[C@]12CC[C@H]3[C@@](C)(CC[C@H]4C(C)(C)CCC[C@]34C)[C@@H]1C[C@H](C1=CC(=O)O[C@H]1OC(C)=O)O2,·,46*,·,-2,51*,·
SMILES,CHO-K1 Ca ag,CHO parental Ca,CHO-K1 Ca antag,OX1R antag-1,OX1R antag-2,M1 PAM parental
CCCCNC(=O)C1c2ccccc2OCC(=O)N1C1CC1 (stereo not drawn),1,·,-11,·,·,20
COc1ccccc1CC(=O)Nc1cccc(C(=O)Nc2nccs2)c1,2,-16,-2,49*,-12,-3
Cc1ccc(S(=O)(=O)CC(c2ccccc2)N2CCOCC2)cc1 (stereo not drawn),0,-22,4,-1,-17,-1
COc1ccc2nc(CC(C)(C)CC(=O)O)c[n+]([O-])c2c1,0,-8,-5,69*,-18,15
CCCCNS(=O)(=O)NC(=O)C1=C(N2CCCC2)COC1=O,-1,-2,27*,1,0,-21
Cc1c(C(=O)Nc2ccncc2)oc2ccccc12,3,-13,-17,8,-27,22
COc1cc(C2Nc3ccc4ncccc4c3C3=C2C(=O)CCC3)cc(OC)c1O (stereo not drawn),1,-9,-7,68*,-14,13
COc1ccc(NC(=O)c2cc(-c3ccccc3O)n[nH]2)cc1Cl,4,·,-12,·,·,0
CCOC(=O)c1ccc(NC(=S)N2CCSC2c2ccc(Br)cc2)cc1 (stereo not drawn),6,46*,16,4,55*,-6
O=C(O)CCC(=O)N1CCC[C@H]1C(=O)O,1,-8,-3,8,-14,23
O=C1CCC(c2ccccc2)(C2CCN(Cc3ccccc3)CC2)C(=O)N1 (stereo not drawn),0,-2,-4,12,-15,7
COc1cccc(CN2CCC(n3nccc3NC(=O)CCCc3ccccc3)CC2)c1,3,-22,0,18,-27,3
CC(C)n1c2ccccc2c2nnc(SCC(=O)OCN3C(=O)c4ccccc4C3=O)nc21,4,-17,1,50*,-1,9
CCCCn1c(N)c(N(CC(C)C)C(=O)CCS(=O)(=O)c2ccc(C)cc2)c(=O)[nH]c1=O,0,-12,-11,4,-24,7
CC(C)c1ccc(N=Cc2c(O)c3ccccc3oc2=O)cc1,0,-20,-8,20,-21,20
CC(=O)OCC[C@H](NS(=O)(=O)OCC(Cl)(Cl)Cl)c1ccccc1,1,-16,-12,18,-10,23
O=[N+]([O-])c1ccc(-n2nnnc2-c2ccccc2)cc1,1,-1,-13,54*,-2,22
CC(C)n1c(=N)c(C(=O)NCCc2ccccc2)cc2c(=O)n3ccccc3nc21,0,-18,-10,55*,-16,5
Cc1c(C(=O)c2ccc(N(C)C)cc2)c2ccccn2c1CCC#N,0,-5,25*,26,-6,-18
CC(Sc1nnc(CN2CCCC2)n1Cc1ccccc1)C(=O)Nc1ccc(F)cc1Cl (stereo not drawn),-1,·,24*,·,·,-19
COc1ccc(-c2c(=O)n(OCc3ccccn3)c3ccccc3[n+]2[O-])cc1OC,1,-16,-4,55*,-22,17
CN(CC(=O)NCc1cccs1)S(=O)(=O)c1cccc2nsnc12,1,-1,-20,51*,-11,-12
c1cncc(-c2nc(N3CCCCCC3)c3ccccc3n2)c1,1,-24,-10,30,-26,19

# Bioassay records deposited in PubChem BioAssay by The Scripps Research Institute Molecular Screening Center.
